Sampled rows, rich in hits. Any-hit rate of the full collection: about 3.5%.
MrgX1 antag – blocks BAM8-22 activation of human MrgX1 receptor; MRGX1-HEK293 calcium flux, Fluo-4, BAM8-22 antagonism; active compounds read low; AID 588676; actives 1.3% (n = 310,000); B-score at 10 µM;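 active = calcium-response B-score plate-corrected more than 3 library SD below zero, starting fluorescence within 5 deviations, no agonist response on first addition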;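 also: peak minus trough fluorescence over baseline after final BAM8-22 challenge near maximal dose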
Target sequence (Q96LB2 whole entry, looked up): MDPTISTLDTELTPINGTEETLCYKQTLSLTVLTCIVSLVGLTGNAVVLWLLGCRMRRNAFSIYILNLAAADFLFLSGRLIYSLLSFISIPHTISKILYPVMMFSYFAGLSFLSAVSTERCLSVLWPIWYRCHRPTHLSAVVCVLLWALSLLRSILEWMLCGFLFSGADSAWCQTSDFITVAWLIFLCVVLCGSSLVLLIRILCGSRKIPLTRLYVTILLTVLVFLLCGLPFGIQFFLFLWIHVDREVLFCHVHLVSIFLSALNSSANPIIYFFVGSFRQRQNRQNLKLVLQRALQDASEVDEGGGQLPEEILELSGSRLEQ
MrgX1 PAM – allosterically activates human MrgX1 receptor signaling; Q96LB2; MrgX1-HEK293, Fluo-4 calcium flux, FDSS; active compounds read high; B-score at 10 µM; actives 0.63% (n = 310,000); AID 588675;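 active = plate-corrected calcium response at least 3 library SD above typical, normal starting fluorescence, not activating the receptor alone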;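 also: compound read alongside a low EC10 to EC30 dose of BAM8-22 agonist; peak minus trough fluorescence over baseline measured at the second addition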
RGS4 act – potentiators or activators of RGS4; HEK293 M3R/inducible RGS4, carbachol calcium flux Fluo4; active compounds read low; B-score at 10 µM; actives 0.92% (n = 310,000);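 active = B-score of the integrated calcium signal more than 4 SD below the library mean, with starting fluorescence not abnormally high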;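 also: negative B-score means reduced calcium response which marks RGS4 activation or potentiation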
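Also added: carbachol at ECmax as muscarinic agonist stimulus; Assay system: HEK293 cells with stable M3R and inducible RGS4; Timing: overnight RGS4 induction, 30 min dye load 37 °C, 20 min compound RT; Measured by: Fluo4-AM (2 µM) calcium-flux fluorescence, kinetic read.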
MrgX1 ag – activates human MrgX1 receptor signaling; Q96LB2; MrgX1-HEK293 cells, Fluo-4 calcium fluorescence, agonist mode; active compounds read high; B-score at 10 µM; actives 0.44% (n = 310,000);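 active = calcium response B-score plate-corrected fluorescence ratio at least 3 library SD, with starting fluorescence B-score inside 5 SD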
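Material: MrgX1-expressing HEK293 cells / Dosing: compound as first of three additions / Incubation: overnight seeding, then 1 h dark dye loading / Signal: Fluo-4 NW calcium fluorescence / Evaluation: B-scored fluorescence response ratio / Benchmarks: positive and negative control wells on each plate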
RGS4 inh – inhibitors of human RGS4 | P49798 | HEK293 M3R/RGS4 inducible, Fluo-4 calcium flux; active compounds read high; triggered by carbachol at its EC20 | B-score at 10 µM | actives 0.45% (n = 310,000);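 active = B-score, a plate-corrected calcium signal, over three deviations above library mean, with baseline fluorescence within five deviations of library mean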;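 also: RGS4 expression induced by doxycycline in cells with stable M3 receptor; B-score is computed from the integrated fluorescence ratio over baseline after carbachol; higher B-score means a larger calcium signal and so more RGS4 inhibition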
Target sequence (P49798 whole entry, looked up): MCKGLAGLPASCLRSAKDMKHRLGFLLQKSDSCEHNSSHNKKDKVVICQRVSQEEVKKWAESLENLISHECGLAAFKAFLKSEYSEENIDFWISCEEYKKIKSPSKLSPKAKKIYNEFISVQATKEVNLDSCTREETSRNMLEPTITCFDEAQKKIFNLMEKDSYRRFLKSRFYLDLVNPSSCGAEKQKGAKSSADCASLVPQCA
MrgX1 antag conf – confirmation of human MrgX1 receptor antagonists; shares compounds with MrgX1 antag; MrgX1-HEK293, BAM8-22 calcium flux, Fluo-4; active compounds read low; remaining BAM8-22 calcium response % of control (active compounds read low), % at 10 µM; actives 19% (n = 2,300); AID 602420;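 active = remaining agonist calcium response no higher than 100% minus 3 SD of agonist-only control wells, with starting fluorescence near control levels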;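 also: agonist BAM8-22 given at a near maximal EC90 to ECmax level; peak minus minimum fluorescence divided by baseline after agonist addition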
HEK293 Ca flux – activity in parental HEK293 cells lacking MrgX1. actives 2% (n = 4,000). shares compounds with MrgX1 antag. fluorescence ratio F(max-min)/F0 at 10 µM. Fluo-4 calcium fluorescence, FDSS;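 active = duplicate-averaged calcium fluorescence ratio at least three times the standard deviation of buffer wells, a nonspecific response in parental cells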
HEK293 Ca counter – activity in parental HEK293 cells without MrgX1; fluorescence ratio F(max-min)/F0 at 10 µM; shares compounds with MrgX1 antag; parental HEK293 calcium flux, Fluo-4 fluorescence ratio; active compounds read high; AID 624114; actives 0.4% (n = 4,000);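 active = calcium fluorescence ratio, averaged over duplicates, at least 3 SD of the buffer-well ratio, meaning a nonspecific response in receptor-free cells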;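 also: untransfected parental HEK293 lacking MrgX1 used as counterscreen for MrgX1 allosteric activators; fluorescence change taken during the second addition on a kinetic imager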
HEK293 Ca cntr2 – counter-screen for MrgX1 activators: effect in parental HEK293 cells | actives 8.7% (n = 4,000) | shares compounds with MrgX1 antag | fluorescence ratio F(max-min)/F0 at 10 µM | Fluo-4 calcium fluorescence (FDSS); active compounds read high;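 active = calcium fluorescence ratio at least three times the spread of buffer wells, meaning a non-specific response in parental cells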
An asterisk follows results filed as active; i = inactive; . = no result given.

SMILES	MrgX1 antag	MrgX1 PAM	RGS4 act	MrgX1 ag	RGS4 inh	MrgX1 antag conf	HEK293 Ca flux	HEK293 Ca counter	HEK293 Ca cntr2
CCCCCC(=O)NNC1=NCC(Cc2cccc(Cl)c2)S1 (configuration not stated)	i	i	i	i	i	.	.	.	.
COc1ccc(S(=O)(=O)N2CCC3(CC2)OCCN3S(=O)(=O)c2ccc(C)cc2)cc1OC	-6.63*	i	i	i	i	i	i	i	i
CCCC1=C(C(=O)OCC)C(c2ccncc2)n2ncnc2N1 (configuration not stated)	-6.12*	i	i	i	i	i	i	i	i
COc1cccc(C2Nc3ccc4ccccc4c3C3=C2C(=O)CC(C)(C)C3)c1OCC(=O)O (configuration not stated)	i	i	i	i	i	.	.	.	.
CCCCc1nn2c(N)c(/C=C3\C=Nc4ccccc43)c(=O)nc2s1	i	i	i	i	i	.	.	.	.
COC(=O)c1cc(OC)c(OC)cc1NC(=S)N1CCCCC1	-6.76*	i	i	i	i	i	i	i	i
Cc1cc(=O)oc2c(C(=O)/C=C/c3ccccc3)c(O)ccc12	i	i	i	i	i	.	.	.	.
C/C(=C\c1ccccc1)C(=O)Nc1ccc(S(=O)(=O)Nc2ncccn2)cc1	i	i	i	i	i	.	.	.	.
Cc1cccnc1CCNC(=O)c1ccc(OC2CCN(Cc3ccccn3)CC2)cc1	-10*	i	i	i	i	i	i	i	i
CCOc1ccc(CNC(=O)c2ccc3c(c2)N(CC)CCS3)cc1	-6.6*	i	i	i	i	81.7%*	i	i	i
CCOC(=O)c1ccccc1NC(=O)COC(=O)C1CCN(S(=O)(=O)c2ccccc2C(=O)OC)CC1	-11*	i	i	i	i	i	i	i	i
COc1ccc(C(=O)Nc2cc3c4c(c2)C(C)C(=O)N4CCC3)cc1OC (configuration not stated)	i	i	i	i	i	.	.	.	.
CCn1ccnc1CN1CCN(CC(C)C)C(CCO)C1 (configuration not stated)	i	i	i	i	i	.	.	.	.
CCC1(CC)NC(=O)N(CC(=O)OCC(=O)Nc2ccc(F)c(F)c2F)C1=O	i	i	i	i	i	.	.	.	.
CC(=O)N(c1ccccc1)C1CCCC1	i	i	i	i	i	.	.	.	.
CC1CCCCN1C(=O)CSc1nnc(-c2ccco2)n1CC1CCCO1 (configuration not stated)	-7*	i	i	i	i	i	i	i	i
O=C(OCC(=O)N(CCc1ccccc1)Cc1ccccc1)c1ccccc1O	i	i	i	i	i	.	.	.	.
CC1=C[C@H]2OC(=O)[C@@H](C)[C@H]2C[C@@H]2[C@H]1C[C@@H](O)[C@@]2(C)O	i	i	i	i	i	.	.	.	.
Cc1ccc2nc3sc(C(=O)N4CCCc5ccccc54)c(N)c3cc2c1	-5.74*	i	i	i	i	i	0.577*	i	i
CCCOc1ccc(C(=O)CCCC(=O)c2ccc(OCCC)cc2)cc1	i	i	i	i	i	.	.	.	.
CCN(C(=O)CSc1ccc2ccccc2c1)C1CCS(=O)(=O)C1 (configuration not stated)	-4.6*	i	i	i	i	i	i	i	i
COC(=O)[C@@H](NC(=O)c1ccc2c(c1)S(=O)(=O)c1ccccc1C2=O)C(C)C	-4.74*	i	i	i	i	i	i	i	i
CCN(C(=O)CSc1nc2ccccc2o1)C1CCS(=O)(=O)C1 (configuration not stated)	-4.72*	i	i	i	i	i	i	i	i
CC(=O)Nc1ccc(Nc2ccc3c4c(cc(=O)n3C)-c3ccccc3C(=O)c24)cc1	i	i	i	i	i	.	.	.	.
Cc1ccc(-n2c(=O)[nH]c3cc(C(=O)NC4CCN(Cc5ccccc5)CC4)ccc3c2=O)cc1	i	i	i	i	i	.	.	.	.
SMILES	MrgX1 antag	MrgX1 PAM	RGS4 act	MrgX1 ag	RGS4 inh	MrgX1 antag conf	HEK293 Ca flux	HEK293 Ca counter	HEK293 Ca cntr2
CCOC(=O)c1sc(NC(=O)c2ccc(C)o2)nc1C	-8.05*	i	i	i	i	i	i	i	i
OCCC1CN(Cc2ccon2)CCN1Cc1ccc(F)c(F)c1 (configuration not stated)	-8.45*	i	i	i	i	i	i	i	i
Cc1ccc(Nc2nnc(SCc3cc(=O)n4ccsc4n3)s2)c(C)c1	-6.96*	i	i	i	i	i	i	i	i
Cc1ccc(OCC(=O)NNC(=O)C2CCN(c3ncnc4sc(C)c(C)c34)CC2)cc1	i	i	i	i	i	.	.	.	.
O=C(c1ccccc1)c1c(O)nc(-c2ccccc2)n(-c2ccccc2)c1=O	-7.97*	i	i	i	i	i	i	i	i
Cc1ccc(C)c(OCCC(=O)OCC(=O)NC2CCS(=O)(=O)C2)c1 (configuration not stated)	-5.53*	i	i	i	i	i	i	i	i
CCCn1c(SCC(=O)NNC(=O)c2ccc(OC)cc2)nnc1C(C)C	i	i	i	i	i	.	.	.	.
O=C(/C=C/c1ccccc1)c1ccc2c(c1)OCO2	i	i	i	i	i	.	.	.	.
Cc1cccc(NS(=O)(=O)c2ccc(C)c(C(=O)OCC(=O)Nc3cc(C)on3)c2)c1	i	i	i	i	i	.	.	.	.
O=c1cc(Cc2ccccc2)[nH]c(=S)[nH]1	-5.01*	i	i	i	i	i	i	i	i
N#Cc1ccccc1OCC(=O)OCCCOC(=O)COc1ccccc1C#N	i	i	i	i	i	.	.	.	.
CS(=O)(=O)c1ccc(Cl)c(NC(=O)COC(=O)Cc2c[nH]c3ccccc23)c1	i	i	i	i	i	.	.	.	.
COCCNS(=O)(=O)c1ccc(Cl)c(C(=O)NC2CCN(Cc3ccccc3)CC2)c1	i	i	i	i	i	.	.	.	.

Source: PubChem BioAssay
